In ChEMBL document CHEMBL3526035, “Role of the intestinal peptide transporter PEPT1 in oseltamivir absorption: in vitro and in vivo studies” (Drug Metab Dispos, 2012):

Columns and labels:
[1] = Tmax in adult fed Sprague-Dawley rat at 30 mg/kg, po administered as solution in bovine milk by HPLC-tandem mass spectrometry; type: ADME, organism-based; parameters: dose 30 mg/kg, route oral; conditions: in vivo
Summary of the method: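 Cannulated adult male Sprague-Dawley rats with chow ad libitum, 3 per vehicle, were given oral 30 mg/kg (10 ml/kg). Plasma analysis was by HPLC-MS/MS, with Tmax taken graphically from concentration-time profiles.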

[2] = Tmax in adult fasted Sprague-Dawley rat at 30 mg/kg, po administered as solution in bovine milk by HPLC-tandem mass spectrometry; type: ADME, organism-based; parameters: dose 30 mg/kg, route oral; conditions: in vivo
Summary of the method: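 Male Sprague-Dawley rats (7–8 weeks, 243–283 g) had jugular-vein cannulas and 3 days' recovery. Fasting ran from 6 h predose through the 6 h study. Three rats per vehicle received 30 mg/kg oral (10 ml/kg). Blood was sampled 0.25–6 h into K2EDTA tubes with dichlorvos. Plasma was assayed by HPLC-MS/MS (0.1–500 µg/l). Tmax was read graphically (noncompartmental).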

[3] = AUC(0 to 6 hrs) in adult fasted Sprague-Dawley rat at 30 mg/kg, po administered as water solution by HPLC-tandem mass spectrometry; type: ADME, organism-based; parameters: time < 6 hr, dose 30 mg/kg, route oral; conditions: plasma
Summary of the method: (§1)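 Adult male Sprague-Dawley rats (243-283 g), jugular-cannulated, fasted from 6 h before dosing through the 6-h study. Given 30 mg/kg orally (free base) at 10 ml/kg, n=3/group. Blood sampled at 0.25-6 h into K2EDTA with dichlorvos esterase inhibitor. Plasma assayed by LC-MS/MS (0.1-500 μg/l). Noncompartmental analysis: linear-trapezoid AUC; infinity extrapolation via log-linear terminal λz.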

[4] = Drug uptake in CHOK1 cells expressing human PEPT1 at pH 5 by HPLC coupled with radiodetection analysis; type: ADME, cell-based, Cricetulus griseus; conditions: chinese hamster, cho-k1, pH 5
Summary of the method: (§2)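 Accumulation of [14C]oseltamivir or its carboxylate in CHO-PEPT1 versus CHO-K1 cells. Conditions varied: KH buffer (with MES) or Hanks' balanced salt solution, pH 5 or 6 readjusted after substrate addition, 30 s to 15 min at 37°C. Uptake was quenched with ice-cold PBS-BSA, followed by Triton X-100 lysis, scintillation counting, and BCA protein normalization. HPLC-radiodetection checked ester stability.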

[5] = AUC(0 to 6 hrs) in adult fed Sprague-Dawley rat at 30 mg/kg, po administered as 125 mM aqueous Gly-Sar solution by HPLC-tandem mass spectrometry; type: ADME, organism-based; parameters: time < 6 hr, dose 30 mg/kg, route oral; conditions: plasma
Summary of the method: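 Sprague-Dawley males, 7-8 weeks, 243-283 g, jugular-cannulated, 3 days' recovery; fed (chow ad libitum). Single oral dose of 30 mg/kg (free base) at 10 ml/kg; 3 rats/group. Jugular blood taken at 0.25-24 h into K2EDTA with dichlorvos, kept on ice. Plasma analysed by validated LC-MS/MS (0.1-500 μg/l). Noncompartmental analysis; AUC by linear trapezoid, AUC0-∞ extrapolated using λz.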

[6] = Drug uptake in CHOK1 cells expressing human PEPT1 by HPLC coupled with radiodetection analysis in presence of KH and Hanks' balanced salt solution; type: ADME, cell-based, Cricetulus griseus; conditions: chinese hamster, cho-k1; summary of the method: as §2
[7] = Tmax in juvenile breast-fed Sprague-Dawley rat at 30 mg/kg, po administered as water solution by HPLC-tandem mass spectrometry; type: ADME, organism-based; parameters: dose 30 mg/kg, route oral; conditions: in vivo
Summary of the method: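 Seven-day-old Sprague-Dawley pups, males and females, 15 per group, were gavaged with 30 mg/kg (10 ml/kg). Breast-fed pups stayed with their dams; fasted pups were removed from 8 h predose through 5 h. Cardiac blood was drawn under isoflurane at 0.25, 0.5, 1, 2 and 5 h (composite, n=3/time point), with dichlorvos added. Plasma was analyzed by HPLC-MS/MS and Tmax read graphically.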

[8] = Cmax in juvenile fasted Sprague-Dawley rat at 30 mg/kg, po administered as 125 mM aqueous Gly-Sar solution by HPLC-tandem mass spectrometry; type: ADME, organism-based; parameters: dose 30 mg/kg, route oral; conditions: in vivo
Summary of the method: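 7-day-old Sprague-Dawley pups (9.7-18.9 g, both sexes), 15 per group. Given 30 mg/kg by oral gavage (10 ml/kg); breast-fed pups stayed with dams, fasted pups were removed 8 h before dosing. Blood taken by cardiac puncture under isoflurane at 0.25, 0.5, 1, 2 and 5 h, n=3 per time point (composite design). Dichlorvos-treated plasma assayed by LC-MS/MS; AUC0-5h by noncompartmental analysis.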

[9] = Drug uptake in CHOK1 cells by HPLC coupled with radiodetection analysis in presence of KH and Hanks' balanced salt solution; type: ADME, cell-based, Cricetulus griseus; conditions: chinese hamster, cho-k1
[10] = AUC(0 to infinity) in adult fasted Sprague-Dawley rat at 30 mg/kg, po administered as 125 mM aqueous Gly-Sar solution by HPLC-tandem mass spectrometry; type: ADME, organism-based; parameters: time infinity, dose 30 mg/kg, route oral; conditions: plasma; summary of the method: as §1
[11] = Cmax in healthy human at 150 mg, po administered as single dose by HPLC-tandem mass spectrometry under fed conditions; type: ADME, organism-based; parameters: dose 150 mg, route oral; conditions: in vivo
Summary of the method: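 Open-label crossover in 18 healthy volunteers (9 male, 9 female, mean age 26). Each received marketed oseltamivir 150 mg orally, once fasted from midnight and once after a high-fat, high-calorie breakfast, with a 7-10 day washout. Plasma and urine collected over 0-72 h and analysed by HPLC-MS/MS. AUC and Cmax compared after log transformation.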

[12] = Cmax in adult fed Sprague-Dawley rat at 30 mg/kg, po administered as water solution by HPLC-tandem mass spectrometry; type: ADME, organism-based; parameters: dose 30 mg/kg, route oral; conditions: in vivo
Summary of the method: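 Adult cannulated Sprague-Dawley rats, fasted (from 6 h predose) or fed, dosed orally at 30 mg/kg (10 ml/kg), 3 per group. Serial jugular plasma with dichlorvos stabilisation, measured by LC-MS/MS. Cmax read graphically from the concentration-time profile.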

[13] = Drug uptake in CHOK1 cells incubated for 30s to 15 mins by HPLC coupled with radiodetection analysis; type: ADME, cell-based, Cricetulus griseus; conditions: chinese hamster, cho-k1, 0.25 h; summary of the method: as §2

Row | SMILES | Tmax [1] [min] | Tmax [2] [min] | AUC(0-t) at 6 h [3] [ng·h/mL] | Drug uptake [4] | AUC(0-t) at 6 h [5] [ng·h/mL] | Drug uptake [6] | Tmax [7] [min] | Cmax [8] [ng/mL] | Drug uptake [9] | AUC(0-inf) [10] [ng·h/mL] | Cmax [11] [ng/mL] | Cmax [12] [ng/mL] | Drug uptake [13]
1 | CCC(CC)O[C@@H]1C=C(C(=O)O)C[C@H](N)[C@H]1NC(C)=O [OSELTAMIVIR CARBOXYLATE] | 45 | 115 | 5910 | Active | 2960 | Active | 300 | 2710 | Active | 8860 | 441 | 1110 | Active
2 | CCOC(=O)C1=C[C@@H](OC(CC)CC)[C@H](NC(C)=O)[C@@H](N)C1 [OSELTAMIVIR] | 24.6 | 30 | 2680 | Active | 2280 | Active | 60 | 10400 | Active | 3810 | 101 | 1270 | Active
